Calls of active or inactive are those of the source. The calls are words filed in the database; no cut-off is given here.
Key:
[1] = molecular target: T1, Transforming growth factor beta-1 proprotein/Mothers against decapentaplegic homolog 3 (Mus musculus) (UniProt P04202+Q8BUN5); experiment: Inhibition of TGF-beta1/smad3 signaling pathway in mouse NIH/3T3 cells at 10 uM after 18 hrs by CAGA-luciferase reporter gene assay relative to control; type: cell-based
How it was run: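 CAGA12-luciferase stably transfected NIH3T3 cells plated overnight. Treated with TGF-β1 (5 ng/mL) with or without compound at 10 µM in DMEM containing 0.1% FBS for 18 h. Lysate luminescence integrated over the first 20 s. Inhibition ratio calculated from TGF-β1-stimulated signal of treated versus control wells; mean of three independent experiments.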

[2] = molecular target: Transforming growth factor beta-1 proprotein (Mus musculus) (UniProt P04202); experiment: Inhibition of TGF-beta1 in mouse Mlg cells assessed as decrease in cell viability at 10 uM after 24 hrs by MTT assay; type: cell-based
Sequence of Transforming growth factor beta-1 proprotein (Mus musculus) (P04202 whole entry): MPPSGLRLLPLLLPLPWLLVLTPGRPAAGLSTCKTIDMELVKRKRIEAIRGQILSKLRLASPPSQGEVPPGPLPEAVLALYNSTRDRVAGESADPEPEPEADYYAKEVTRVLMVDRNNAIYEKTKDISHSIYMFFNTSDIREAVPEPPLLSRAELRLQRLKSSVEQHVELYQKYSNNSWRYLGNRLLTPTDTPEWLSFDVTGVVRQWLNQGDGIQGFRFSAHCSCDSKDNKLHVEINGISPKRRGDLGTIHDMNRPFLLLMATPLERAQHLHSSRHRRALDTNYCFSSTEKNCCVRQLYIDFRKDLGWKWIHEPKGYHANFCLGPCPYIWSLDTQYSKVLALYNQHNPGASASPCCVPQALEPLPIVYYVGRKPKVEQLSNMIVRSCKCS
How it was run: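 Mlg cells exposed to TGF-β1 (5 ng/mL) with or without compound at 10 µM for 24 h; DMSO-treated cells served as control. MTT added for 4 h, then DMSO, and absorbance read. Viability normalized to control as 100%. Triplicate.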

[3] = molecular target: Transforming growth factor beta-1 proprotein (Mus musculus) (UniProt P04202); experiment: Inhibition of TGF-beta1 in mouse Mlg cells assessed as reduction in fibronectin mRNA expression level at 10 uM after 24 hrs by qRT-PCR method; type: cell-based
How it was run: (§1)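 Mlg lung fibroblasts treated with or without TGF-β1 (5 ng/mL) plus compound at 10 µM for 24 h. α-SMA, Col1a1 and Fn1 mRNA measured by real-time PCR with β-actin reference primers. n=3.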

[4] = molecular target: Transforming growth factor beta-1 proprotein (Mus musculus) (UniProt P04202); experiment: Inhibition of TGF-beta1 in mouse Mlg cells assessed as reduction in cell migration at 10 uM after 24 hrs by wound healing based light microscopy
How it was run: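 Confluent Mlg monolayers scratched to a 100-µm wound. Cells then cultured in serum-free medium with or without TGF-β1 (5 ng/mL) and compound at 10 µM. Light-microscope images taken at 0, 12 and 24 h; wound area expressed relative to the initial scratch.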

[5] = molecular target: Transforming growth factor beta-1 proprotein (Mus musculus) (UniProt P04202); experiment: Inhibition of TGF-beta1 in mouse Mlg cells assessed as reduction in Col1a1 mRNA expression level at 10 uM after 24 hrs by qRT-PCR method; type: cell-based; how it was run: as §1
[6] = molecular target: Transforming growth factor beta-1 proprotein (Mus musculus) (UniProt P04202); experiment: Inhibition of TGF-beta1 in mouse Mlg cells assessed as reduction in alpha-SMA mRNA expression level at 10 uM after 24 hrs by qRT-PCR method; type: cell-based; how it was run: as §1
[7] = test system: Mus musculus; experiment: Antifibrotic activity in bleomycin-induced pulmonary fibrosis in C57BL/6 mouse model assessed as decrease in collagen content in lung at 100 mg/kg, po qd administered from day 7 to 14 by spectrophotometric method; type: functional, organism-based
How it was run: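 Bleomycin model as above: 2 U/kg intratracheal in male C57BL/6 mice, 100 mg/kg daily from day 7 to day 14. Right lungs collected at day 14, dried and acid-hydrolysed, filtered, and pH adjusted to 6.5-8.0. Hydroxyproline then measured by chloramine-T spectrophotometry.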

[8] = test system: Mus musculus; experiment: In vivo inhibition of TGF-beta1/smad3 signaling pathway in bleomycin-induced pulmonary fibrosis in C57BL/6 mouse model assessed as decrease in Col1 level in lung tissue at 100 mg/kg, po qd administered from day 7 to 14 by immunohistochemical analysis; type: functional, organism-based
How it was run: (§2)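 Lungs from bleomycin-challenged C57BL/6 mice (2 U/kg intratracheal; 100 mg/kg daily, days 7-14) were paraffin-embedded and dewaxed. Citrate (0.01 M) microwave antigen retrieval, then 5% serum block. Primary antibodies overnight at 4 °C: α-SMA 1:200, collagen I 1:100, p-Smad3 1:50. Secondary antibody 1 h at room temperature, then hematoxylin counterstain and microscopy.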

[9] = molecular target: T1, Transforming growth factor beta-1 proprotein/Mothers against decapentaplegic homolog 3 (Mus musculus); experiment: Inhibition of TGF-beta1/smad3 signaling pathway in mouse NIH/3T3 cell extract assessed as decrease in Smad3 phosphorylation at 10 uM after 30 mins by Western blot analysis; type: protein assay
[10] = test system: Mus musculus; experiment: In vivo inhibition of TGF-beta1/smad3 signaling pathway in bleomycin-induced pulmonary fibrosis in C57BL/6 mouse model assessed as decrease in smad3 phosphorylation level in lung tissue at 100 mg/kg, po qd administered from day 7 to 14 by immunohistochemical analysis; type: functional, organism-based; how it was run: as §2
[11] = molecular target: T1, Transforming growth factor beta-1 proprotein/Mothers against decapentaplegic homolog 3 (Mus musculus); experiment: Inhibition of TGF-beta1/smad3 signaling pathway in mouse NIH/3T3 cells assessed as decrease in ECM production at 10 uM after 24 hrs; type: cell-based
[12] = test system: Mus musculus; experiment: In vivo inhibition of TGF-beta1/smad3 signaling pathway in bleomycin-induced pulmonary fibrosis in C57BL/6 mouse model assessed as decrease in Col1 protein expression level in lung tissue at 100 mg/kg, po qd administered from day 7 to 14 by Western blot analysis; type: functional, organism-based
[13] = test system: Mus musculus; experiment: In vivo inhibition of TGF-beta1/smad3 signaling pathway in bleomycin-induced pulmonary fibrosis in C57BL/6 mouse model assessed as decrease in alpha-SMA level in lung tissue at 100 mg/kg, po qd administered from day 7 to 14 by immunohistochemical analysis; type: functional, organism-based; how it was run: as §2
[14] = test system: Mus musculus; experiment: Antifibrotic activity in bleomycin-induced pulmonary fibrosis in C57BL/6 mouse model assessed as fibrotic area in lungs at 100 mg/kg, po qd administered from day 7 to 14 by hematoxylin-eosin staining based fluorescence microscopy; type: functional
How it was run: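 Male C57BL/6 mice (7-8 weeks, n=5/group) given intratracheal bleomycin 2 U/kg under chloral hydrate anaesthesia. Dosing at 100 mg/kg daily from day 7 to day 14, sacrifice at day 14. Left lungs formalin-fixed, paraffin-embedded, 5 µm sections HE-stained. Fibrosis ratio taken as fibrotic-region pixels over total lung pixels.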

[15] = molecular target: T1, Transforming growth factor beta-1 proprotein/Mothers against decapentaplegic homolog 3 (Mus musculus); experiment: Inhibition of TGF-beta1/smad3 signaling pathway in mouse NIH/3T3 cells at 40 uM after 18 hrs by CAGA-luciferase reporter gene assay; type: cell-based
How it was run: (§3)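 CAGA12-luciferase NIH3T3 cells stimulated with TGF-β1 (5 ng/mL) in 0.1% FBS DMEM alongside compound at 5, 10, 20 and 40 µM for 18 h. Lysate luciferase read over the first 20 s. Triplicate.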

[16] = molecular target: T1, Transforming growth factor beta-1 proprotein/Mothers against decapentaplegic homolog 3 (Mus musculus); experiment: Inhibition of TGF-beta1/smad3 signaling pathway in mouse NIH/3T3 cell extract assessed as decrease in alpha-SMA protein expression at 10 uM after 24 hrs by Western blot analysis
[17] = molecular target: T1, Transforming growth factor beta-1 proprotein/Mothers against decapentaplegic homolog 3 (Mus musculus); experiment: Inhibition of TGF-beta1/smad3 signaling pathway in mouse NIH/3T3 cells at 5 to 40 uM after 18 hrs by CAGA-luciferase reporter gene assay; type: cell-based; how it was run: as §3

T1 sequence (P04202 279-390 limits assumed): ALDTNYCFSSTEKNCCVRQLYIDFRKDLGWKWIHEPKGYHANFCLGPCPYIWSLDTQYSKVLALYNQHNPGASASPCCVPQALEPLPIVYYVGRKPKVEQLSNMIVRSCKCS
T1 sequence (Q8BUN5 2-425 partner limits assumed): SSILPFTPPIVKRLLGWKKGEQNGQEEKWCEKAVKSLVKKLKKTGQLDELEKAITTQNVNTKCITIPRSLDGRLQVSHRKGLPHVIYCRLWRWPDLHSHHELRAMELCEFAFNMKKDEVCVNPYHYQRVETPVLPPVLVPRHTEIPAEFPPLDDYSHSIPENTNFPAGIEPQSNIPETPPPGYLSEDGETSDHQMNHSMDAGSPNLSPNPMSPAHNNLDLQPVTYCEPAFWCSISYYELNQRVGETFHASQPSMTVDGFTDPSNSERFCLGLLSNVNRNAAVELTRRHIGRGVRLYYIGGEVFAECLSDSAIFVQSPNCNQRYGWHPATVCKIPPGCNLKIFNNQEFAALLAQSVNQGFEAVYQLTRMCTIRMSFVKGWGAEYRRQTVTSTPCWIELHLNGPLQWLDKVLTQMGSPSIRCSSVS

SMILES: C=C1C(=O)O[C@@H]2C[C@@]3(C)CC[C@@H](OC(=O)[C@@H](NC(=O)OC(C)(C)C)C(C)C)[C@]4(CO4)[C@@H]3C[C@H]12
- inhibition [1]: 17.1%

SMILES: C=C1C(=O)O[C@@H]2C[C@@]3(C)CC[C@@H](OC(=O)CP(=O)(OCC)OCC)[C@]4(CO4)[C@@H]3C[C@H]12
- inhibition [1]: 3.67%

SMILES: C=C1C(=O)O[C@@H]2C[C@@]3(C)CC[C@@H](OC(C)=O)[C@]4(CO4)[C@@H]3C[C@H]12
- inhibition [1]: -2.36%

SMILES: C=C1C(=O)O[C@@H]2C[C@@]3(C)CC[C@@H](O)C(=C)[C@@H]3C[C@H]12
- inhibition [2]: Active
- inhibition [1]: 61.9%
- inhibition [3]: Active
- inhibition [4]: Active
- inhibition [5]: Active

SMILES: C=C1C(=O)O[C@@H]2C[C@@]3(C)CCC[C@]4(CO4)[C@@H]3C[C@H]12
- inhibition [1]: 3.08%

SMILES: C=C1C(=O)O[C@@H]2C[C@@]3(C)CC[C@@H](O)[C@]4(CO4)[C@@H]3C[C@H]12
- inhibition [6]: Active
- inhibition [2]: Active
- inhibition [1]: 46%
- inhibition [3]: Active
- inhibition [4]: Active
- inhibition [5]: Active

SMILES: C=C1C(=O)O[C@@H]2C[C@@]3(C)CC[C@@H](O[Si](C)(C)C(C)(C)C)C(=C)[C@@H]3C[C@H]12
- inhibition [1]: 27.8%

SMILES: C=C1C(=O)O[C@@H]2C[C@@]3(C)CCC[C@H](C)[C@@]34O[C@H]4[C@H]12
- inhibition [6]: Active
- inhibition [2]: Active
- inhibition [1]: 77.7%
- inhibition [3]: Active
- inhibition [4]: Active
- inhibition [5]: Active

SMILES: C=C1C(=O)O[C@@H]2C[C@@]3(C)CC[C@@H](OC(C)=O)C(=C)[C@@H]3C[C@H]12
- inhibition [1]: 6.58%

SMILES: C=C1C(=O)O[C@@H]2C[C@@]3(C)CC[C@@H](OC(=O)CCCCCCC)[C@]4(CO4)[C@@H]3C[C@H]12
- inhibition [1]: -7.65%

SMILES: C#CCCCC(=O)O[C@@H]1CC[C@]2(C)C[C@H]3OC(=O)C(=C)[C@H]3C[C@H]2[C@@]12CO2
- inhibition [1]: 6.65%

SMILES: CCOC(=O)/C=C/C(=O)O[C@@H]1CC[C@]2(C)C[C@H]3OC(=O)[C@@H](CN(C)C)[C@H]3C[C@H]2[C@@]12CO2.O=C(O)/C=C/C(=O)O
- Activity [7]: Active
- inhibition [8]: Active
- inhibition [9]: Active
- inhibition [10]: Active
- inhibition [11]: Active
- inhibition [12]: Active
- inhibition [13]: Active
- Activity [14]: 53.5%
- inhibition [15]: Active
- inhibition [16]: Active

SMILES: C=C1C(=O)O[C@@H]2C[C@@]3(C)CC[C@@H](OC(=O)[C@@H](NC(=O)OC(C)(C)C)C(C)C)C(=C)[C@@H]3C[C@H]12
- inhibition [1]: 22%

SMILES: C=C1C(=O)O[C@@H]2C[C@@]3(C)CC[C@@H](OC(=O)C4CC4)C(=C)[C@@H]3C[C@H]12
- inhibition [1]: 4.63%

SMILES: C=C1[C@H](O)CC[C@]2(C)C[C@H]3OC(=O)[C@@H](CN(C)C)[C@H]3C[C@@H]12
- inhibition [17]: Active

SMILES: C=C1C(=O)O[C@@H]2C[C@@]3(C)CC[C@@H](OC(=O)c4ccccc4)[C@]4(CO4)[C@@H]3C[C@H]12
- inhibition [1]: 26.7%

SMILES: C=C1C(=O)O[C@@H]2C[C@@]3(C)CC[C@@H](OC(=O)/C=C/CCC)[C@]4(CO4)[C@@H]3C[C@H]12
- inhibition [1]: 13.5%

SMILES: C=C1C(=O)O[C@@H]2C[C@@]3(C)CC[C@@H](OC(=O)/C=C/C(=O)OCC)[C@]4(CO4)[C@@H]3C[C@H]12
- inhibition [2]: Active
- inhibition [1]: 71.3%
- inhibition [4]: Active
- inhibition [5]: Active

SMILES: CN(C)C[C@@H]1C(=O)O[C@@H]2C[C@@]3(C)CC[C@@H](OC(=O)C4=CCCCC4)[C@]4(CO4)[C@@H]3C[C@H]12
- inhibition [17]: Active

SMILES: C=C1C(=O)O[C@@H]2C[C@@]3(C)CCC(=O)C(=C)[C@@H]3C[C@H]12
- inhibition [1]: 2.24%

SMILES: C=C1C(=O)O[C@@H]2C[C@@]3(C)CC[C@@H](OC(=O)C4=CCCCC4)[C@]4(CO4)[C@@H]3C[C@H]12
- inhibition [1]: 34.8%
- inhibition [4]: inactive
